The species named for data set [1] is Homo sapiens. Kind of data set: Excited-state lifetime value for carboxylate form of compound bound to human serum albumin. The following applies: in vitro. It counts as ADME. The gist of the method: (§1)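 Phase-shift lifetimes, 30 MHz modulation, no polarizers, long-pass emission filters, in PBS pH 7.4 at 37 °C. Drug 20 μM (lactone or carboxylate form) titrated with HSA. Lifetimes corrected for HSA background (τH 3.2 ns, fH weighting). Bound lifetime τB extrapolated to infinite HSA by nonlinear least-squares fit to τC = τB + b·exp(−c[HSA]). Triplicate runs.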

Data set [2] in a line: Half-life in PBS buffer solution in the absence of human serum albumin. It counts as ADME. The following applies: PBS buffer without human serum albumin. An outline of the steps: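 Lactone hydrolysis at 1 μM drug in PBS pH 7.40 ± 0.05, 37 °C, with or without 290 μM HSA. Aliquots taken at mixing and every 5 min, diluted in water, then run on C18 reversed-phase HPLC with fluorescence detection of lactone and carboxylate. t1/2 from nonlinear least-squares fit of lactone decay. At least three independent kinetic runs.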

Data set [3] in a line: Excited-state lifetime value for free lactone form of compound in solution. It counts as ADME. An outline of the steps:
(§2)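 Phase-shift fluorescence lifetime, 30 MHz modulated excitation, no polarizers, long-pass emission filters. Measured on 20 μM lactone or carboxylate form in HSA-free PBS, pH 7.40 ± 0.05, 37 °C. Carboxylate made by mixing DMSO stock 1:1 with PBS pH 10.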

The nature of data set [4]: Half-life in PBS buffer solution in the presence of human serum albumin. The following applies: PBS buffer with human serum albumin. It counts as ADME.
The species named for data set [5] is Homo sapiens. In words: Excited-state lifetime value for lactone form of compound bound to human serum albumin. It counts as ADME. The gist of the method:
as §1

A short description of data set [6]: Excited-state lifetime value for free carboxylate form of compound in solution. It counts as ADME. The gist of the method:
as §2

Data set [7] deals with T1, Albumin (Homo sapiens, UniProt P02768). Kind of data set: Association constant for the binding of the lactone form to human serum albumin;(M aa)e-1. The gist of the method:
(§3)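 Fluorescence lifetime titration in PBS, pH 7.40 ± 0.05, 37 °C. Total drug 20 μM, lactone or carboxylate form (carboxylate stock made by mixing DMSO stock 1:1 with PBS pH 10), titrated with varying HSA. Phase-shift lifetimes at 30 MHz modulation. Free fraction (τ − τB)/(τF − τB) plotted against log amino-acid residue concentration. K and n obtained by nonlinear least-squares fit to K = [Db]/([Df][aa]^n).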

Data set [8] addresses T1, Albumin. In words: Binding parameter of the lactone form to human serum albumin; n value. An outline of the steps: as §3
Data set [9] addresses T1, Albumin. In words: Binding parameter of the carboxylate form to human serum albumin; n value. An outline of the steps: as §3
In data set [10] the target is T1, Albumin. In words: Association constant for the binding of the carboxylate form to human serum albumin;(M aa)e-1. The gist of the method:
as §3

T1 sequence (P02768 whole entry): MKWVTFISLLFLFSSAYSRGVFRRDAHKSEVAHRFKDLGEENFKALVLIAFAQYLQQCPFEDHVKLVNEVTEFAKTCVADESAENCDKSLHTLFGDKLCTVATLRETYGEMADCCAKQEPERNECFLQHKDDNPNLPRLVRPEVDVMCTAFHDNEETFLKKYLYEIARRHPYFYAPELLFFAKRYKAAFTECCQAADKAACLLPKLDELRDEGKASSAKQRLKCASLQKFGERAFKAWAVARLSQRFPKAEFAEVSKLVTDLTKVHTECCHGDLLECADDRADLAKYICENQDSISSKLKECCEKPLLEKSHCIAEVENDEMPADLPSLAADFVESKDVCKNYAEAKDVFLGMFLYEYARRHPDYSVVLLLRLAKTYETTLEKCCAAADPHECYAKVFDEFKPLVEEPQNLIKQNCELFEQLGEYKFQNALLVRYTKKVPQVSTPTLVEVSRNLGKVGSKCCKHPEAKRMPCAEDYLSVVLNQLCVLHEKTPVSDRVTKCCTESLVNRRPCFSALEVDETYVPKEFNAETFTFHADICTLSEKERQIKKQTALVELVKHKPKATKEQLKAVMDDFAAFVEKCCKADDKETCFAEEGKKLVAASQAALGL

As a reminder, the half-life is the time needed for the level to fall by half in the phase considered. As to `CCc1c2c(nc3ccc(C4CCN(C(=O)OC)CC4)cc13)-c1cc3c(c(=O)n1C2)COC(=O)C3(O)CC` (stereo not drawn), the T bound in data set [1] stood at 4 ns; in data set [5], 3.7 ns. The half-life in data set [2] worked out at 25.6 min; in data set [4] it was 29 min. In addition, the results for the T free in [3] and in [6] were 3.7 ns and 4 ns, respectively.
For the molecule `CCC1(O)C(=O)OCc2c1cc1n(c2=O)Cc2cc3cc4c(cc3nc2-1)OCO4` (stereo not drawn), the K is recorded as 10 1/Maa in data set [7] and 2200 1/Maa in data set [10]. For the same molecule, the T bound in data set [1] and in data set [5] was 1.3 ns in each case. Also, the values for the half-life in data set [2] and in [4] were 31.7 min and 20.7 min, respectively. For the same molecule, the T free in data set [3] stood at 2 ns; in [6] it was 2.4 ns. Moreover, the Activity in [8] was determined as 1.3; in [9] it was 1.7.
Take `CCC1(O)C(=O)OCc2c1cc1n(c2=O)Cc2cc3c(Cl)c4c(cc3nc2-1)OCO4` (stereo not drawn): the values for the T bound in data set [1] and in [5] were 1.1 ns and 1.9 ns, respectively. The half-life in [2] was 34.6 min; in [4], 16.9 min. The T free is reported as 1.9 ns in data set [3] and 2.5 ns in data set [6]. The molecule also came in with an Activity in data set [9] of 1.6. The K in data set [10] is reported as 1200 1/Maa.
In turn, `CCc1c2c(nc3ccc(O)cc13)-c1cc3c(c(=O)n1C2)COC(=O)[C@]3(O)CC` [7-ETHYL-10-HYDROXYCAMPTOTHECIN] showed a half-life in [2] of 19.9 min.
As for `CC[C@@]1(O)C(=O)OCc2c1cc1n(c2=O)Cc2cc3c(N)cccc3nc2-1` [9-AMINOCAMPTOTHECIN], the results for the half-life in data set [2] and in data set [4] were 17.9 min and 23.4 min, respectively.
With `CC[C@@]1(O)C(=O)OCc2c1cc1n(c2=O)Cc2cc3ccccc3nc2-1` [CAMPTOTHECIN], the results for the K in data set [7] and in data set [10] were 30 1/Maa and 4700 1/Maa, respectively. Moreover, the T bound stood at 1.3 ns in data set [1] and 2.7 ns in [5]. Also, the half-life in data set [2] stood at 23.8 min; in data set [4] it was 12.5 min. In addition, the T free in data set [3] is listed as 4.2 ns; in data set [6] it was 4.3 ns. Besides, the values for the Activity in [8] and in [9] were 1.8 and 2.3, respectively.
On to `CC[C@@]1(O)C(=O)OCc2c1cc1n(c2=O)Cc2cc3cc(O)ccc3nc2-1` [HYDROXYCAMPTOTHECIN], for which the K in data set [7] is given as 130 1/Maa; in [10], 260 1/Maa. Further, the values for the T bound in data set [1] and in data set [5] were 5.5 ns and 5.4 ns, respectively. Further, the figures for the half-life in data set [2] and in data set [4] were 22.1 min and 21.1 min, respectively. For the same molecule, the T free in [3] and in data set [6] was 4 ns each time. Further, the Activity in [8] and in data set [9] was 1.7 in each case.
Regarding `CC[C@@]1(O)C(=O)OCc2c1cc1n(c2=O)Cc2cc3c(CN(C)C)c(O)ccc3nc2-1` [TOPOTECAN], the T bound in data set [1] was 6.1 ns; in data set [5], 6 ns. Moreover, the figures for the half-life in [2] and in data set [4] were 22.8 min and 28.9 min, respectively. In addition, the T free worked out at 6 ns in data set [3] and 6.1 ns in data set [6].

The values above are taken from ChEMBL document CHEMBL1127496, “The structural basis of camptothecin interactions with human serum albumin: impact on drug stability” (J Med Chem, 1994).
